Results reported in ChEMBL document CHEMBL4513216, “Probing the Open Global Health Chemical Diversity Library for Multistage-Active Starting Points for Next-Generation Antimalarials” (ACS Infect Dis, 2020).

Test: Toxicity liver stage against HepG2, at 10uM
Type: cell-based
Design: test concentration 10 uM, cell line HepG2-A16-CD81EGFP
Settings: human, HepG2-A16-CD81EGFP cells; read-out: INHIBITION
Outline: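 Uninfected HepG2-A16-CD81EGFP cells, 3 × 10^3 per well, 1536-well, plated on prespotted compound at 10 μM final, parasite-free screening media added to match infected plates; puromycin 10 μM positive, DMSO 0.5% negative; run in parallel with 48 h PbLuc assay at 37 °C, 5% CO2; viability by CellTiter-Glo luminescence, normalized to controls.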

SMILES	cytotoxicity at 10 µM [%]
CNC(=O)c1nc(CC(=O)Nc2cccc(C(F)(F)F)c2)no1	-6.96
Cc1nn(-c2ccc(C(=O)O)cc2)c2c1C(C(C)C)SCC(=O)N2 (centres undefined)	-3.58
Cc1ccc(S(=O)(=O)NCCNc2cc(-n3cccc3)ncn2)c(C)c1	-0.817
CCN(C(=O)c1nc2c(s1)CCCN2Cc1ccccc1)C(C)C	14.2
Cc1nc(CNCC2COCc3c(-c4ccoc4)nnn3C2)cs1 (centres undefined)	8.22
Cc1cc(NCCO)nc(N2CCCC2)c1C#N	-7.02
CCOC(=O)Cn1cccc(S(=O)(=O)N2CCCC2)c1=O	13.4
CN1C(=O)C(C)(C)COc2cc(NS(=O)(=O)Cc3ccccc3)ccc21	-7.79
CN(C)C(=O)N1CCc2c(nnn2C)C1COCc1ccccc1 (centres undefined)	-8.39
O=C(Cn1nc(C(F)(F)F)c(Cl)c1C1CC1)NN1CCOCC1	5.01
COc1ccc(S(=O)(=O)N2CCOC(C)(C(N)=O)C2)cc1 (centres undefined)	5.49
O=C(C1CC1)N1CCCC(C2=Nc3ccccc3S(=O)(=O)N2)C1 (centres undefined)	-1.45
CCn1c(SC)nnc1C1CCN(C(=O)N2CCCC2)CC1	-0.78
CS(=O)(=O)N1CC(c2ccnc(Nc3ccccn3)n2)C1	13.8
CS(=O)(=O)c1cncnc1C1CCCN(C(=O)NCc2ccccc2)C1 (centres undefined)	-0.375
Fc1ccccc1Oc1nccnc1C1CCCN(C2CCOCC2)C1 (centres undefined)	-9.4
c1c[nH]c(CN2CCCC(Cc3ccc(NC4CCCC4)nn3)C2)n1 (centres undefined)	-3.95
Cc1cc(CCC2CN(CC3(O)CCCCC3)CCO2)ncn1 (centres undefined)	2.97
Cc1ccc(CN(C)C(=O)c2cc3c(c(S(N)(=O)=O)c2)CCC3)o1	-52.5
COCCN(CCOC)c1ncc(C#N)cc1Cl	2.8
CC(O)CCN(C)C(=O)Nc1cccc(F)c1 (centres undefined)	-6.16
COc1ccc(CN2CCCC(n3cccn3)C2)c(Cl)c1OC (centres undefined)	4.48
CSC(C)C(=O)Nc1ccnn1-c1ccccc1C (centres undefined)	-12.5

SMILES	cytotoxicity at 10 µM [%]
Cc1ccc(CN(C)C(=O)NCC(C)(C)S(C)(=O)=O)s1	15.6
CCCN(C(=O)CN1CCN(CC(C)O)CC1)C1=CCCCC1 (centres undefined)	4.13
CC(CNC(=O)NCc1ccoc1)N1CCc2sccc2C1 (centres undefined)	-4.8
CN(CC(=O)NCC(CCO)c1ccccc1)C(=O)OC(C)(C)C (centres undefined)	-6.58
CCc1[nH]c(C2(N)CCCCC2)nc(=O)c1C	7.61
OCCN(Cc1cccnc1)c1ccc(Cl)cn1	31.9
CS(=O)(=O)CCN1CCc2c(ncn2C2CC2)C1	-6.06
Cc1ccc(CNC(=O)C2CCN(C(=O)c3ccccc3)CC2)n1C	1.2
Brc1ccc(C2(NCc3noc(C4CC4)n3)CCC2)cc1	13.3
CC(=O)N(C)CC(=O)NC1(c2ccc(Cl)c(Cl)c2)CC1	-5.57
Cc1nn(CCO)c(C)c1CNC1CCc2c(F)cccc21 (centres undefined)	4.59
CC(C)COCCC(=O)Nc1ccc2oc(=O)n(CCN(C)C)c2c1	-7.59
CCN(CC)S(=O)(=O)N1CCCC1CC(=O)c1cccs1 (centres undefined)	3.62
CNC(=O)N1CCCCC1CCNS(C)(=O)=O (centres undefined)	-3.41
COc1ccc(C)cc1CC(=O)NC1(C#N)CCOCC1	6.18
CCC(C)C(=O)NCCCn1nc(C)cc1C (centres undefined)	0.0879
c1cncc(CN(Cc2ccc3c(c2)OCCO3)CC2CCCO2)c1 (centres undefined)	1.22
CC1CCN(C)c2ccccc2N1C(=O)c1ccc(=O)n(C)c1 (centres undefined)	-0.117
Cc1ncccc1C(=O)Nc1cccc2c1C(=O)NC2	1.85
CC(C)C(=O)NCCNC(=O)C(C)OCC(F)(F)F (centres undefined)	-5.56
O=C(NCC(O)c1ccccc1C(F)(F)F)c1cccnc1 (centres undefined)	-2.9
Cc1cccn2cc(CN3CCCC(c4ccn[nH]4)C3)nc12 (centres undefined)	-5.95
CC(C)COC(C)C(=O)N1CCCCCC1 (centres undefined)	1.31

SMILES	cytotoxicity at 10 µM [%]
OCCOc1cc(F)ccc1NCc1nc(-c2ccoc2)no1	-46.9
CS(=O)(=O)CCNCc1ccc(OCc2cscn2)cc1	-136
O=C1CN(C(=O)C2CCCOC2)CCN1Cc1ccc(Cl)cc1 (centres undefined)	-152
CC(C)CCN(C)C(=O)c1cnc2c(cnn2CC(C)C)c1	-0.0554
CC(C)c1cc(C(=O)NCC(O)C2CCOCC2)nn1C(C)(C)C (centres undefined)	-9.55
O=C(COCC1CC1)Nc1ncccc1I	22.5
CCOc1ncccc1NC(=O)N1CCC(n2cncn2)CC1	6.64
FC(F)(F)c1cccc(C2(CNCc3cc[nH]c3)CCOCC2)c1	-6.76
Cc1cnn(CCNCCCOc2ccc(C#N)cc2)c1	-0.222
CS(=O)(=O)CCOCCNc1ccc(Br)cn1	-4.71
COCCOc1ccc(F)cc1NCc1nc2ccccc2n1C	6.29
COc1cc(C(=O)N(Cc2ccco2)C2CC2)cc2c1OCCO2	2.35
Cc1cnccc1N1CCCN(C(=O)CCCn2ccnc2C)CC1	-5.39
O=C(Nc1nc(-c2ccccc2)ns1)N1CCN(C(=O)C2CC2)CC1	-150
Cc1ccccc1C(CNc1ncnc2c1CCNC2)N(C)C (centres undefined)	5.31
CCC[C@@H]1CN(C(=O)c2cc(-c3cccs3)n(C)n2)C[C@H]1N(C)C	-1.84
CN(C)C(C(=O)NCCSc1ncn[nH]1)c1cccc(F)c1 (centres undefined)	-1.64
COc1cccc(-n2c(SCC(=O)O)nnc2-c2cn[nH]c2)c1	-6.76
Cc1ncsc1CCC(=O)N1CCCC1c1cccnc1 (centres undefined)	13.4
O=C(O)c1cn(CC2CCCN(c3nccc4occc34)C2)nn1 (centres undefined)	-5.17
CS(=O)(=O)NCc1cc2n(n1)CCCN(Cc1cc3ccccc3o1)C2	0.403
Cn1c(Cn2cccn2)nnc1C1CCN(Cc2cccnc2)CC1	6.01
Cn1cccc1C(=O)N1CCCC(Cn2cc(CO)nn2)C1 (centres undefined)	1.85

SMILES	cytotoxicity at 10 µM [%]
CC(C)CN1CCn2nc(CNc3ncnc4[nH]ccc34)cc2C1	-0.531
CN(C)c1nc2c(c(N3CCc4c(c(CO)nn4C)C3)n1)CCNC2	-5.72
COc1cc(NCc2ccccc2-n2cncn2)nc(N)n1	-11
Cc1nc(C)n(CCCn2ccnc2-c2cc3n(n2)CCCNC3)n1	3.71
O=C(CCc1cn[nH]c1)N1C[C@H](CO)C[C@H](CN2CCOCC2)C1	2.72
COCCc1noc(-c2ccc(N[C@H]3CCCCNC3=O)nc2)n1	6.9
COCCC1(CO)CCCN(C(=O)c2cc(Cl)ccc2F)C1 (centres undefined)	4.36
CCN1CCC(CC(=O)N[C@H](C(=O)O)c2cccc(F)c2F)CC1	-2.62
Cc1cnccc1CN(C)C(=O)c1cccc(CCC(C)(C)O)c1	-3.55
Cc1nc(NCCSc2nnc(C)s2)c2cccnc2n1	-0.125
Cc1ccc(F)cc1CC(=O)N(CCN1CCOCC1)Cc1ccco1	-3.91
C[C@@H]1CN(C2CCN(c3ccccc3)CC2)CC[C@@]1(O)C1CCOCC1	-10.6
O=C(c1cnc(COc2ccccc2)nc1O)N1CCOCC1	2.55
COCCCC1(CO)CCCN(CCS(C)(=O)=O)C1 (centres undefined)	-16
c1cc(NC2CC3(CCN(Cc4cc[nH]n4)C3)C2)ncn1 (centres undefined)	-4.71
N#CCCN(C(=O)CN1CCCC1c1ccsc1)c1ccccc1 (centres undefined)	-8.42
CN1CCOC(CN(C(=O)COc2ccccc2)c2nccs2)C1 (centres undefined)	-8.18
Cc1nn(C)c(C)c1C1CCCN1Cc1nc(-c2cccs2)no1 (centres undefined)	-9.43
Cc1nc(C)n(CC2CCCN(Cc3cc(C#N)ccc3F)C2)n1 (centres undefined)	-18.3
Cc1noc(CCCC(=O)NC(C)c2ccc(Cl)s2)n1 (centres undefined)	-9.48
N#Cc1ccccc1N1CCCN(C(=O)CCc2ccco2)CC1	-8.48
CN(C)c1cc(CNC(=O)c2cc(F)ccc2F)ccn1	-8.35
CN(Cc1nnc2n1CCC2)C(=O)c1ccc2c(c1)OCCO2	-17.8

SMILES	cytotoxicity at 10 µM [%]
Cc1ccc(-c2ncc(C(=O)NS(C)(=O)=O)s2)c(C)c1	-8.91
COC(=O)c1cc(C(=O)N2CCOCC2(C)C)n(-c2ccccc2)n1	-10.2
O=C(Cn1cnnn1)N1CCCCC1Cn1cccn1 (centres undefined)	-9.24
CCCc1noc(CCC(=O)N2CCCC2c2ccsc2)n1 (centres undefined)	-11
CC(NC(=O)N1CCN(c2ccccc2)CC1)c1nncn1C (centres undefined)	2.36
Cc1nn(C)c(Cl)c1C1CCCN1C(=O)c1nccnc1N (centres undefined)	-6.9
O=C(NCc1ccc(-n2cncn2)nc1)c1ccc2c(c1)CCO2	-10.2
O=C(NCC1CCCO1)c1cc(-c2ccncc2)c2cnccc2n1 (centres undefined)	1.05
O=C(Nc1cccc(F)c1)C1=NOC2(CCNCC2)C1	5.19
Cc1nc(CN2CCn3cc(CNC(=O)C4CCC4)nc3C2)cs1	-6.52
O=C(Nc1cccnc1)[C@@H]1C[C@H]2OCC[C@H]2N(Cc2ccsc2)C1	2.88
COc1ccc(-c2cc(C3CCCNC3)ccn2)cc1 (centres undefined)	0.288
O=C(Cc1cccs1)N1CCn2cc(Cn3cccn3)nc2C1	-77.9
CC(C)c1nc(-c2cc(C(=O)NCCN(C)C)c3ccccn23)cs1	4.77
Cc1nc(CN2CCC3(CCCN(C(=O)c4cnccn4)C3)C2)cs1 (centres undefined)	-147
Cc1noc([C@@H]2CC[C@@H]3[C@@H](CCN3S(=O)(=O)c3cccnc3)O2)n1	-13.1
CCN1CC2(CC1=O)CN(Cc1cnn(C)c1)CCN(C(C)=O)C2 (centres undefined)	-12.5
COCCN1CCC2(CCN(Cc3cccs3)CC2)C1=O	1.22
COCC(=O)N1CCCn2c(CN3CCOCC3)nnc2C1	-131
c1csc(CN2C[C@@H](n3cccn3)[C@H]3OCCC[C@H]32)c1	1.63
CN1CC[C@]2(CN(Cc3nccs3)C[C@H]2c2ccccc2)C1=O	10.8
Cc1[nH]c2cc(C3CCCCN3C(=O)C3CC3)nn2c(=O)c1C (centres undefined)	-5.34
